# Screening results deposited in PubChem by Broad Institute.
# E-sel inducer: E-selectin induction on HUVECs; P16581; activation, % at 7.58 µM; AID 686992; HUVEC E-selectin immunofluorescence imaging; normalized: neutral wells 0, TNF-alpha wells 100; 0.37% of 260,000 active;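 active means mean E-selectin-positive cell signal at least 10% of the positive control, reached in at least 60% of replicates, without over 20% cell loss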
#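 Test system – human umbilical vein endothelial cells (HUVEC), E-selectin induction · Input – 3,000 HUVEC seeded per well · Buffer or medium – EGM-2, gelatin · Compound dosing – single-point compound dose · Detection – immunofluorescence imaging · Measure – percent E-selectin-positive cells · Controls – TNF-alpha high, DMSO low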
# SIRT5 inh: sirtuin-5 (human) deacylase inhibition; AID 652115; Purified SirT5, succinyl-peptide AMC, trypsin-coupled fluorescence; 1.1% of 330,000 active; Q9NXA8; inhibition, % at 15 µM; in the data active means inhibition above about 15%
# Target sequence (Q9NXA8 whole entry, looked up): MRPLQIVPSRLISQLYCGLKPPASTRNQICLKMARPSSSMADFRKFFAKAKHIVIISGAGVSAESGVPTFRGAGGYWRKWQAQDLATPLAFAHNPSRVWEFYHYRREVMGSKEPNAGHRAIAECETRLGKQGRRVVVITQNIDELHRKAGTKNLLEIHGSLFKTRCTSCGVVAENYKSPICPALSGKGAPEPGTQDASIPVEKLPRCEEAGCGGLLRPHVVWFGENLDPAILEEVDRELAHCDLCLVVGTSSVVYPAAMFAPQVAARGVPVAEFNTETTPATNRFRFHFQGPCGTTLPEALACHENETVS
# DENV2 CPE: protects cells from dengue virus 2 cytopathic effect. DENV2-infected cells, cytopathic effect rescue, plate reader. CPE inhibition, % at 9.99 µM. 1.7% of 350,000 active. AID 651640; in the data active means CPE inhibition above about 20%, passing the limit was not always enough; tested in BHK-21 cells;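 further: 0% = median of neutral control wells and 100% = median of positive control wells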
# An asterisk follows results filed as active; x = not tested or not shown. Only some compounds are listed: those with a hit (about 2.8% of all), similar ones and a draw of the others.
SMILES,E-sel inducer,SIRT5 inh,DENV2 CPE
OC1CN2CCCC(O)C2C1O (centres undefined),x,-1.3,54.6*
C[C@]12CCC3[C@@H](CC[C@H]4C[C@@H](O)CC[C@]34C)C1CCC2=O (some centres undefined),-0.5,-1.2,-5.0
CN(c1ccccc1)P(=O)(N1CC1)N1CC1,-0.1,15.6*,-7.5
COc1ccc(NC(=S)N2Cc3ccccc3-n3nncc3C2)c(OC)c1,x,-1.8,25.2*
COC(=O)[C@@H]1[C@@H](CO)[C@@H]2Cn3c(ccc(-c4ccncc4)c3=O)[C@H]1N2S(=O)(=O)c1ccccc1F,-0.2,-64.7,6.1
COC(=O)[C@H]1[C@H](CO)[C@H]2Cn3c(ccc(/C=C/c4ccccc4)c3=O)[C@@H]1N2C(=O)C1CCC1,-0.2,-102.0,-2.2
CN(C)c1ccc(/C=C2\C(=O)NC(=O)N(CCc3ccc(F)cc3)C2=O)cc1,x,1.0,-1.5
O=C1C2C3CCC(O3)C2C(=O)N1c1cccc(F)c1 (centres undefined),0.0,-4.9,-0.3
C/C=C/c1ccc(C2[C@@H]3CN(C(=O)C4CCC4)C[C@H]2N3)cc1 (some centres undefined),0.1,x,-8.8
COC(=O)[C@H]1[C@H](CO)[C@H]2Cn3c(ccc(-c4ccccc4F)c3=O)[C@@H]1N2CC1CCCC1,-0.1,-2.1,4.4
CN(C)c1ccc(/C=C/C=C/c2sc3ccccc3[n+]2C)cc1,69.7*,-0.9,-9.1
CCC(c1ccc(C)cc1)N1C(=O)C2C3CCC(O3)C2C1=O (centres undefined),0.4,-0.2,25.3*
CN(C)c1ccc(/C=C2/C(=O)NC(=O)N(Cc3ccco3)C2=O)cc1,x,30.6*,3.0
COC(=O)[C@@H]1[C@@H](CO)[C@@H]2Cn3c(ccc(-c4ccccc4OC)c3=O)[C@H]1N2Cc1ccccc1,0.2,x,x
COC(=O)[C@@H]1[C@@H](CO)[C@@H]2Cn3c(ccc(C4=CCCCC4)c3=O)[C@H]1N2Cc1ccccc1OC,-0.2,-12.4,23.8*
COc1ccc(-n2nnnc2C(CCc2ccccc2)N2CCC(n3c(=O)[nH]c4ccccc43)CC2)cc1 (centres undefined),-0.4,-2.9,56.4*
COc1ccccc1N1C(=O)NC(=O)/C(=C/c2ccc([N+](=O)[O-])s2)C1=O,4.3,18.0*,2.6
Cc1ccc(-c2nc3ccccc3c(=O)n2-c2cccc(O)c2)cc1,164.3*,4.3,3.5
COc1ccc(-n2c(/C=C/c3ccc4c(c3)OCO4)nc3ccccc3c2=O)cc1,1.1,32.3*,8.0
COc1cccc(N2C(=O)NC(=O)/C(=C/c3ccc([N+](=O)[O-])s3)C2=O)c1,0.0,15.3*,-2.2
COC(=O)[C@@H]1[C@@H](CO)[C@@H]2Cn3c(ccc(C4=CCCC4)c3=O)[C@H]1N2S(=O)(=O)c1cn(C)cn1,-0.3,-10.7,-1.9
O=C(O)[C@@H]1[C@@H](CO)[C@@H]2Cn3c(ccc(C4=CCCCC4)c3=O)[C@H]1N2CCc1ccccc1,-0.5,x,x
O=C1NC(=O)N(Cc2ccccc2)C(=O)/C1=C/C=C/c1ccco1,x,-1.9,7.6
Cn1c(O)c(C(=Nc2ccccc2)SCc2ccccc2Cl)c(=O)n(C)c1=O,-0.2,-0.9,0.7
COc1ccc(C#Cc2ccc([C@H]3[C@@H](CO)N4CCCCN(C(=O)Cc5cccnc5)C[C@@H]34)cc2)cc1,-0.5,6.5,1.1
SMILES,E-sel inducer,SIRT5 inh,DENV2 CPE
COC(=O)[C@H]1[C@H](CO)[C@H]2Cn3c(cccc3=O)[C@@H]1N2C(=O)C1CC1,0.6,-2.4,-4.7
O=C1NC(=O)N(c2ccccc2F)C(=O)/C1=C/c1ccc(Sc2nc3ccccc3[nH]2)o1,x,22.5*,-9.1
COc1ccc(OC(=O)N(C)C[C@@H]2OCc3ccccc3-c3c(n(C)c4ccccc34)C(=O)N([C@@H](C)CO)C[C@H]2C)cc1,-0.1,1.5,8.4
COC(=O)[C@H]1[C@H](CO)[C@H]2Cn3c(ccc(C4=CCCCC4)c3=O)[C@@H]1N2C(=O)Cc1ccccn1,0.2,-18.6,7.5
Cc1cc(C)n(-c2ccc(NN=C(C#N)C#N)cc2)n1,2.5,3.1,31.2*
COC(=O)C[C@@H]1CC[C@H]2NC[C@@H](O)COC[C@@H]2O1,-0.1,x,-5.2
CN(C)c1ccc(/C=C/c2cc[n+](C)c3ccccc23)cc1,109.5*,1.8,7.3
O[C@H]1[C@H](O)[C@@H](O)CN2CC[C@H](O)[C@H]12,-0.3,-2.0,-8.0
C[n+]1ccc(-c2ccccc2)c2ccccc21,-0.3,x,0.3
O=c1c2ccccc2nc(-c2ccccc2Cl)n1-c1cccc(O)c1,x,-1.9,12.5
O=P(Oc1ccccc1)(N1CCOCC1)N1CCOCC1,0.6,6.4,-7.1
CN(C)c1cc[n+](CC(O)C[n+]2ccc(N(C)C)cc2)cc1,x,x,25.1*
O=C1NC(=O)N(c2cccc(Cl)c2)C(=O)/C1=C\c1ccc(Sc2nc3ccccc3[nH]2)o1,6.2,8.9,3.3
O=C(Cc1cccnc1)N1CCCCN2[C@H](C1)[C@@H](c1ccc(C#CC3CC3)cc1)[C@@H]2CO,x,0.3,-3.5
COc1cccc(-c2ccc3n(c2=O)C[C@@H]2[C@@H](CO)[C@H](C(=O)O)[C@H]3N2Cc2ccccc2F)c1,-0.2,x,x
COc1cc(C(=O)N2Cc3ccccc3-n3nncc3C2)cc(OC)c1OC,9.9,-5.1,-4.4
CN(C)c1ccc([P+](=O)c2ccc(N(C)C)cc2)cc1,x,-0.2,-2.0
CCN1[C@@H]2c3ccc(-c4cccc(OC)c4)c(=O)n3C[C@H]1[C@H](CO)[C@H]2C(=O)OC,0.0,-4.9,-8.1
COc1ccc(N2C(=O)NC(=O)/C(=C\c3ccc([N+](=O)[O-])s3)C2=O)cc1,x,20.2*,-2.7
CCN1C(=O)C(=C/C=C/c2ccco2)C(=O)N(CC)C1=S,x,21.1*,6.0
O=Cc1c(C(=O)O)n(Cc2ccccc2Cl)c2ccccc12,2.7,2.1,1.0
CCC(c1nnnn1-c1ccc(OC)cc1)N1CCC(n2c(=O)[nH]c3ccccc32)CC1 (centres undefined),x,-0.6,11.0
CC12CCC(=O)C=C1CCC1C2CCC2(C)C1CCC2(O)CC#N (centres undefined),x,x,-7.2
COc1ccc(C#Cc2ccc([C@H]3[C@H]4CN(C(=O)Cc5ccncc5)CCCCN4[C@H]3CO)cc2)cc1,-0.8,4.5,-2.5
COC(=O)[C@H]1[C@H](CO)[C@H]2Cn3c(ccc(-c4ccccc4F)c3=O)[C@@H]1N2C(=O)C1CC1,-0.5,-8.0,-3.5
SMILES,E-sel inducer,SIRT5 inh,DENV2 CPE
CC=Cc1ccc2n(c1=O)C[C@H]1[C@H](CO)[C@@H](C(=O)OC)[C@@H]2N1S(=O)(=O)c1ccccc1C (mixture of isomers),0.6,-4.3,-4.2
COc1ccc(C#Cc2ccc([C@H]3[C@H]4CN(C(=O)Cc5cccnc5)CCCCN4[C@H]3CO)cc2)cc1,-0.3,5.9,5.3
CCOC(=O)[C@@H]1[C@@H]2NC(=S)N[C@@]1(C)Oc1ccccc12,x,-1.7,1.4
COc1cccc(N2C(=O)NC(=O)/C(=C/c3ccc4c(c3)Cc3ccccc3-4)C2=O)c1,4.2,-1.9,10.8
COC(=O)[C@H]1[C@H](CO)[C@H]2Cn3c(ccc(C4=CCCC4)c3=O)[C@@H]1N2CC1CCCCC1,-0.3,8.4,9.1
CSC(=Nc1ccccc1)c1c(O)n(C)c(=O)n(C)c1=O,x,18.6*,x
CC=Cc1ccc2n(c1=O)C[C@@H]1[C@@H](CO)[C@H](C(=O)O)[C@H]2N1S(=O)(=O)c1ccccc1F (mixture of isomers),-0.4,-1.8,3.2
CC12Cc3cn[nH]c3C=C1CCC1C2CCC2(C)C1CCC2(C)O (centres undefined),-0.1,34.9*,12.8
O=C1NC(=S)NC(=O)C1=Cc1cccn1-c1ccc(O)cc1,x,52.7*,3.2
